Test results published in ChEMBL document CHEMBL1128389, “Thiadiazole derivatives: highly potent and specific HIV-1 reverse transcriptase inhibitors” (J Med Chem, 1995).

tested on: MT4; assay: Compound was evaluated for the inhibition of HIV-1 induced CPE (HTLV-III B strain ) replication in MT-4 cells.; assay type: functional, cell-based; conditions: Homo sapiens
How it was run: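 HTLV-IIIB strain of HIV-1 in MT-4 cells; activity read as inhibition of virus-induced cytopathic effect, viable cells counted by MTT method; EC50 is the 50% effective concentration.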

SMILES | EC50 [µM]
Oc1nsnc1-c1c(Cl)cccc1Cl | 212

organism: Homo sapiens; assay: Cytotoxic concentration based on the reduction of viability of mock-infected peripheral blood lymphocytes (PBL).; assay type: functional; conditions: not given
How it was run: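 Mock-infected peripheral blood lymphocytes; CC50 = concentration giving 50% reduction in viability, viable cells measured by MTT method.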

SMILES | CC50 [µM]
CCCN(C)C(=O)Oc1nsnc1-c1c(Cl)cccc1Cl | 150

organism: Homo sapiens; assay: Cytotoxic concentration based on the reduction of viability of mock-infected peripheral blood lymphocytes (PBL); assay type: functional; conditions: not given
How it was run: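 Mock-infected peripheral blood lymphocytes; viable cell number determined by MTT method; CC50 is the concentration giving 50% reduction of viability.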

SMILES | CC50 [µM]
Cc1cn([C@H]2C[C@H](N=[N+]=[N-])[C@@H](CO)O2)c(=O)[nH]c1=O [ZIDOVUDINE] | 83
CC(=O)c1ccc(C)cc1NC(C(N)=O)c1c(Cl)cccc1Cl (centres undefined) [LOVIRIDE] | 48

tested on: MT4; assay: Cytotoxic concentration based on the reduction of viability of mock-infected MT-4 cells; assay type: functional; conditions: Homo sapiens
How it was run: (§1)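 Mock-infected MT-4 cells; viable cell number determined by MTT method; CC50 = concentration giving 50% reduction of viability.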

SMILES | CC50 [µM]
CCCN(C)C(=O)Oc1nsnc1-c1c(Cl)cccc1Cl | 131

organism: Homo sapiens; assay: Compound was evaluated for the inhibition of HIV-1 (HTLV-III B strain ) replication in peripheral blood lymphocytes (PBL), measured as p24 antigen reduction.; conditions: not given

SMILES | EC50 [µM]
Cc1cn([C@H]2C[C@H](N=[N+]=[N-])[C@@H](CO)O2)c(=O)[nH]c1=O [ZIDOVUDINE] | 0.003
CC(=O)c1ccc(C)cc1NC(C(N)=O)c1c(Cl)cccc1Cl (centres undefined) [LOVIRIDE] | 0.11

tested on: not listed separately; assay: Selectivity index is the ratio of CC50 and EC50 in MT-4 cells.; assay type: functional, MT4; conditions: not given
How it was run: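 MT-4 cells; selectivity index = CC50 (MTT viability of mock-infected cells) divided by EC50 (inhibition of HIV-1-induced cytopathic effect).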

SMILES | Selectivity index
Oc1nsnc1-c1c(Cl)cccc1Cl | <1
CN(C)C(=O)Oc1nsnc1-c1ccccc1 | 8
CCN(C)C(=O)Oc1nsnc1-c1c(Cl)cccc1Cl | 3487
CCCCCCN(C)C(=O)Oc1nsnc1-c1c(Cl)cccc1Cl | 160
Cc1ccnc2c1NC(=O)c1cccnc1N2C1CC1 [NEVIRAPINE] | 3973
CN(C)C(=O)Oc1nsnc1-c1c(Cl)cccc1Cl | 604
Cc1nsnc1OC(=O)N(C)C | <1
CCCCN(C)C(=O)Oc1nsnc1-c1c(Cl)cccc1Cl | 744
CN(C)C(=O)Oc1nsnc1-c1ccccc1Cl | 503
CN(C)C(=O)Oc1cnsn1 | <1
CC(=O)c1ccc(C)cc1NC(C(N)=O)c1c(Cl)cccc1Cl (centres undefined) [LOVIRIDE] | 22833

tested on: MT4; assay: Selectivity index is the ratio of CC50 and EC50 in MT-4 cells; assay type: functional, Homo sapiens; conditions: not given
How it was run: (§2)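 HIV-1 strain HTLV-IIIB in MT-4 cells. EC50 is 50% inhibition of virus-induced cytopathic effect. CC50 is 50% loss of viability in mock-infected cells. Viable cells were counted by the MTT method. Index = CC50/EC50.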

SMILES | Selectivity index
CCCN(C)C(=O)Oc1nsnc1-c1c(Cl)cccc1Cl | <1

tested on: not listed separately; assay: Selectivity index is the ratio of CC50 and EC50 MT-4 cells.; assay type: functional, MT4; conditions: not given; how it was run: as §2

SMILES | Selectivity index
CCCN(C)C(=O)Oc1nsnc1-c1c(Cl)cccc1Cl | 10077

tested on: MT4; assay: Cytotoxic concentration based on the reduction of viability of mock-infected cells; assay type: functional; conditions: Homo sapiens; how it was run: as §1

SMILES | CC50 [µM]
Oc1nsnc1-c1c(Cl)cccc1Cl | 221
CN(C)C(=O)Oc1nsnc1-c1ccccc1 | 183
CCN(C)C(=O)Oc1nsnc1-c1c(Cl)cccc1Cl | 136
CCCCCCN(C)C(=O)Oc1nsnc1-c1c(Cl)cccc1Cl | 16
Cc1ccnc2c1NC(=O)c1cccnc1N2C1CC1 [NEVIRAPINE] | 290
CN(C)C(=O)Oc1nsnc1-c1c(Cl)cccc1Cl | 145
Cc1nsnc1OC(=O)N(C)C | 535
CCCCN(C)C(=O)Oc1nsnc1-c1c(Cl)cccc1Cl | 29
CN(C)C(=O)Oc1nsnc1-c1ccccc1Cl | 161
CN(C)C(=O)Oc1cnsn1 | 560
Cc1cn([C@H]2C[C@H](N=[N+]=[N-])[C@@H](CO)O2)c(=O)[nH]c1=O [ZIDOVUDINE] | 3.2
CC(=O)c1ccc(C)cc1NC(C(N)=O)c1c(Cl)cccc1Cl (centres undefined) [LOVIRIDE] | 137

organism: Homo sapiens; assay: (§3) Selectivity index is the ratio of CC50 and EC50 in peripheral blood lymphocytes (PBL).; assay type: functional; conditions: not given
How it was run: (§4)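 HIV-1 strain HTLV-IIIB in peripheral blood lymphocytes. EC50 is 50% reduction of p24 antigen in culture supernatant. CC50 is 50% loss of viability in mock-infected cells, with viable cells counted by MTT. Index = CC50/EC50.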

SMILES | Selectivity index
CCCN(C)C(=O)Oc1nsnc1-c1c(Cl)cccc1Cl | 37500

tested on: not listed separately; assay: as §3; assay type: functional; conditions: not given; how it was run: as §4

SMILES | Selectivity index
Cc1cn([C@H]2C[C@H](N=[N+]=[N-])[C@@H](CO)O2)c(=O)[nH]c1=O [ZIDOVUDINE] | 27667
CC(=O)c1ccc(C)cc1NC(C(N)=O)c1c(Cl)cccc1Cl (centres undefined) [LOVIRIDE] | 436

tested on: MT4; assay: Cytotoxic concentration based on the reduction of viability of mock-infected MT-4 cells.; assay type: functional; conditions: Homo sapiens; how it was run: as §1

SMILES | CC50 [µM]
CCCN(C)C(=O)Oc1nsnc1-c1c(Cl)cccc1Cl | 131

tested on: MT4; assay: Compound was evaluated for the inhibition of HIV-1 induced CPE (HTLV-III B strain ) replication in MT-4 cells; assay type: functional, cell-based; conditions: Homo sapiens
How it was run: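 HIV-1 strain HTLV-IIIB in MT-4 cells; EC50 = concentration giving 50% inhibition of virus-induced cytopathic effect; viable cells counted by MTT method.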

SMILES | EC50 [µM]
CCCN(C)C(=O)Oc1nsnc1-c1c(Cl)cccc1Cl | 0.013
CN(C)C(=O)Oc1nsnc1-c1ccccc1 | 23
CCN(C)C(=O)Oc1nsnc1-c1c(Cl)cccc1Cl | 0.039
CCCCCCN(C)C(=O)Oc1nsnc1-c1c(Cl)cccc1Cl | 0.1
Cc1ccnc2c1NC(=O)c1cccnc1N2C1CC1 [NEVIRAPINE] | 0.073
CN(C)C(=O)Oc1nsnc1-c1c(Cl)cccc1Cl | 0.24
Cc1nsnc1OC(=O)N(C)C | > 535
CCCCN(C)C(=O)Oc1nsnc1-c1c(Cl)cccc1Cl | 0.039
CN(C)C(=O)Oc1nsnc1-c1ccccc1Cl | 0.32
CN(C)C(=O)Oc1cnsn1 | > 560
Cc1cn([C@H]2C[C@H](N=[N+]=[N-])[C@@H](CO)O2)c(=O)[nH]c1=O [ZIDOVUDINE] | 0.004
CC(=O)c1ccc(C)cc1NC(C(N)=O)c1c(Cl)cccc1Cl (centres undefined) [LOVIRIDE] | 0.006

tested on: MT4; assay: Compound was evaluated for the inhibition of HIV-2 induced CPE (LAV-2EHO strain ) replication in MT-4 cells; assay type: functional, cell-based; conditions: Homo sapiens

SMILES | EC50 [µM]
CCCN(C)C(=O)Oc1nsnc1-c1c(Cl)cccc1Cl | > 131
